Results published in ChEMBL document CHEMBL1772954, “Antifungal, cytotoxic and SAR studies of a series of N-alkyl, N-aryl and N-alkylphenyl-1,4-pyrrolediones and related compounds” (Bioorg Med Chem, 2011).
Values after ≈ are worked out from the molar mass of the structure shown.

Experiments:
[1] = tested on: Aspergillus flavus; experiment: Antifungal activity against Aspergillus flavus ATCC 9170; type: functional
How it was run: (§1)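 Broth microdilution per CLSI M38-A2 in RPMI-1640 with MOPS at pH 7.0. Inoculum 1-5 × 10^3 CFU/mL, with twofold compound dilutions spanning 250-0.24 µg/ml (final DMSO <1%). Plates incubated at 35 °C, moist and dark, and read when the control fungus had grown. MIC is total growth inhibition. MFC comes from subculturing clear wells in duplicate onto SDA.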

[2] = tested on: Trichophyton rubrum; experiment: Antifungal activity against Trichophyton rubrum C 113 2000; type: functional
How it was run: (§2)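 Dermatophytes tested by CLSI M38-A2 microdilution in MOPS-buffered RPMI-1640 at pH 7.0. Inoculum 1-5 × 10^3 CFU/mL; compounds 250 to 0.24 µg/ml in twofold steps, final DMSO <1%. Incubated at 28 °C in a moist, dark chamber and read according to control growth. MIC is the lowest concentration with complete inhibition. MFC is the lowest concentration with no growth after duplicate subculture on SDA.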

[3] = tested on: Candida albicans; experiment: Antifungal activity against Candida albicans ATCC 10213; type: functional
How it was run: (§3)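 CLSI M27-A3 broth microdilution in RPMI-1640 buffered to pH 7.0 with MOPS. Inoculum 1-5 × 10^3 CFU/mL. Compound twofold dilutions from 250 to 0.24 µg/ml, final DMSO <1%. Incubated at 35 °C in a moist, dark chamber and read at 48 h. MIC is the lowest concentration giving total growth inhibition. For MFC, 5 µL from clear wells was plated in duplicate on SDA; MFC is the lowest concentration with no growth.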

[4] = tested on: Aspergillus niger; experiment: Antifungal activity against Aspergillus niger ATCC 9029; type: functional; how it was run: as §1
[5] = Cytotoxicity against human erythrocytes assessed as hemolysis by spectrometric analysis; type: cell-based, Erythrocyte
How it was run: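 Human heparinized red blood cells were washed in PBS at pH 7.0 and suspended at 4% in sterile 5% glucose. Compounds from DMSO stocks were diluted in 5% glucose to final concentrations of 250 to 0.24 µg/ml and incubated with the cells at 37 °C. Released hemoglobin was read at 540 nm. HC50 is the concentration giving 50% lysis relative to the drug-free value.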

[6] = tested on: Saccharomyces cerevisiae; experiment: Antifungal activity against Saccharomyces cerevisiae ATCC 9763; type: functional; how it was run: as §3
[7] = tested on: Cryptococcus neoformans; experiment: Antifungal activity against Cryptococcus neoformans ATCC 32264; type: functional; how it was run: as §3
[8] = tested on: NCI-H460; experiment: Cytotoxicity against human H460 cells assessed as cell growth after 2 days by sulforhodamine B assay; type: functional; conditions: NCI-H460, 48 h
How it was run: (§4)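 NCI cell lines were run by the Monks method: cells were plated with compounds from DMSO stocks and incubated 2 days at 37 °C in 5% CO2, in duplicate. Cells were fixed with cold TCA, stained with 0.4% SRB, and the bound dye was solubilized in 10 mM tris-base and read at 515 nm. The zero-day control was subtracted, and GI50 was taken from the curves.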

[9] = tested on: MCF7; experiment: Cytotoxicity against human MCF7 cells assessed as cell growth after 2 days by sulforhodamine B assay; type: functional; conditions: MCF7, 48 h; how it was run: as §4
[10] = tested on: Aspergillus fumigatus; experiment: Antifungal activity against Aspergillus fumigatus ATCC 26934; type: functional; how it was run: as §1
[11] = tested on: Candida tropicalis; experiment: Antifungal activity against Candida tropicalis C 131 2000; type: functional; how it was run: as §3
[12] = tested on: SF-268; experiment: Cytotoxicity against human SF268 cells assessed as cell growth after 2 days by sulforhodamine B assay; type: functional; conditions: SF-268, 48 h; how it was run: as §4
[13] = tested on: Nannizzia gypsea; experiment: Antifungal activity against Microsporum gypseum C 115 2000; type: functional; how it was run: as §2
[14] = tested on: Trichophyton mentagrophytes; experiment: Antifungal activity against Trichophyton mentagrophytes ATCC 9972; type: functional; how it was run: as §2

| Structure (SMILES) | MFC [1] | MIC [1] | MFC [2] | MIC [2] | MIC [3] | MFC [4] | MIC [4] | HC50 [5] | MFC [6] | MIC [6] | MFC [7] | MIC [7] | GI50 [8] | GI50 [9] | MFC [10] | MIC [10] | MIC [11] | GI50 [12] | MFC [13] | MIC [13] | further results |
| --- | --- | --- | --- | --- | --- | --- | --- | --- | --- | --- | --- | --- | --- | --- | --- | --- | --- | --- | --- | --- | --- |
| CCN1C(=O)C=CC1=O [N-ETHYLMALEIMIDE] | 15.6 µg/mL (≈ 125 µM) | 15.6 µg/mL (≈ 125 µM) | 3.9 µg/mL (≈ 31.2 µM) | 3.9 µg/mL (≈ 31.2 µM) | 62.5 µg/mL (≈ 499 µM) | 15.6 µg/mL (≈ 125 µM) | 7.81 µg/mL (≈ 62.4 µM) | > 250 µg/mL | 15.6 µg/mL (≈ 125 µM) | 7.81 µg/mL (≈ 62.4 µM) | 31.2 µg/mL (≈ 250 µM) | 15.6 µg/mL (≈ 125 µM) | 6.7 µg/mL (≈ 53.5 µM) | 9.9 µg/mL (≈ 79.1 µM) | 31.2 µg/mL (≈ 250 µM) | 15.6 µg/mL (≈ 125 µM) | 62.5 µg/mL (≈ 499 µM) | 6.5 µg/mL (≈ 51.9 µM) | 7.81 µg/mL (≈ 62.4 µM) | 7.81 µg/mL (≈ 62.4 µM) | MFC [3]: 250 µg/mL (≈ 2000 µM); MFC [11]: 125 µg/mL (≈ 999 µM); MFC [14]: 15.6 µg/mL (≈ 125 µM); MIC [14]: 7.81 µg/mL (≈ 62.4 µM) |
| O=C1C(Cl)=C(Cl)C(=O)N1CCc1ccccc1 | 15.6 µg/mL (≈ 57.9 µM) | 15.6 µg/mL (≈ 57.9 µM) | 7.81 µg/mL (≈ 28.9 µM) | 3.9 µg/mL (≈ 14.4 µM) | 7.81 µg/mL (≈ 28.9 µM) | 31.2 µg/mL (≈ 116 µM) | 15.6 µg/mL (≈ 57.9 µM) | > 250 µg/mL | 7.81 µg/mL (≈ 28.9 µM) | 3.9 µg/mL (≈ 14.4 µM) | 7.81 µg/mL (≈ 28.9 µM) | 7.81 µg/mL (≈ 28.9 µM) | > 10 µg/mL | > 10 µg/mL | 15.6 µg/mL (≈ 57.9 µM) | 15.6 µg/mL (≈ 57.9 µM) | 15.6 µg/mL (≈ 57.9 µM) | > 10 µg/mL | 31.2 µg/mL (≈ 116 µM) | 15.6 µg/mL (≈ 57.9 µM) | MFC [3]: 15.6 µg/mL (≈ 57.9 µM); MFC [11]: 31.2 µg/mL (≈ 116 µM); MFC [14]: 15.6 µg/mL (≈ 57.9 µM); MIC [14]: 7.81 µg/mL (≈ 28.9 µM) |
| O=C1C=CC(=O)N1CCc1ccccc1 | 31.2 µg/mL (≈ 155 µM) | 31.2 µg/mL (≈ 155 µM) | 3.9 µg/mL (≈ 19.4 µM) | 1.95 µg/mL (≈ 9.69 µM) | 3.9 µg/mL (≈ 19.4 µM) | 15.6 µg/mL (≈ 77.7 µM) | 15.6 µg/mL (≈ 77.7 µM) | > 250 µg/mL | 7.81 µg/mL (≈ 38.8 µM) | 3.9 µg/mL (≈ 19.4 µM) | 15.6 µg/mL (≈ 77.7 µM) | 7.81 µg/mL (≈ 38.8 µM) | 4.7 µg/mL (≈ 23.4 µM) | 3.6 µg/mL (≈ 17.9 µM) | 31.2 µg/mL (≈ 155 µM) | 31.2 µg/mL (≈ 155 µM) | 15.6 µg/mL (≈ 77.7 µM) | 4.1 µg/mL (≈ 20.4 µM) | 7.81 µg/mL (≈ 38.8 µM) | 3.9 µg/mL (≈ 19.4 µM) | MFC [14]: 15.6 µg/mL (≈ 77.7 µM); MIC [14]: 7.81 µg/mL (≈ 38.8 µM) |
| COc1ccc(N2C(=O)C=CC2=O)c(OC)c1 | 125 µg/mL (≈ 536 µM) | 62.5 µg/mL (≈ 268 µM) | 7.81 µg/mL (≈ 33.5 µM) | 3.9 µg/mL (≈ 16.7 µM) | 15.6 µg/mL (≈ 67 µM) | 62.5 µg/mL (≈ 268 µM) | 15.6 µg/mL (≈ 67 µM) | > 250 µg/mL | 7.81 µg/mL (≈ 33.5 µM) | 7.81 µg/mL (≈ 33.5 µM) | 7.81 µg/mL (≈ 33.5 µM) | 7.81 µg/mL (≈ 33.5 µM) | > 10 µg/mL | > 10 µg/mL | 62.5 µg/mL (≈ 268 µM) | 31.2 µg/mL (≈ 134 µM) | 15.6 µg/mL (≈ 67 µM) | > 10 µg/mL | 7.81 µg/mL (≈ 33.5 µM) | 3.9 µg/mL (≈ 16.7 µM) | MFC [3]: 15.6 µg/mL (≈ 67 µM); MFC [11]: 15.6 µg/mL (≈ 67 µM); MFC [14]: 3.9 µg/mL (≈ 16.7 µM); MIC [14]: 3.9 µg/mL (≈ 16.7 µM) |
| O=C1C=CC(=O)N1CCCCc1ccccc1 | 15.6 µg/mL (≈ 68.2 µM) | 7.81 µg/mL (≈ 34.1 µM) | 0.97 µg/mL (≈ 4.23 µM) | 0.48 µg/mL (≈ 2.09 µM) | 3.9 µg/mL (≈ 17 µM) | 7.81 µg/mL (≈ 34.1 µM) | 7.81 µg/mL (≈ 34.1 µM) | > 250 µg/mL | 1.95 µg/mL (≈ 8.5 µM) | 0.97 µg/mL (≈ 4.23 µM) | 31.2 µg/mL (≈ 136 µM) | 15.6 µg/mL (≈ 68.2 µM) | > 10 µg/mL | > 10 µg/mL | 31.2 µg/mL (≈ 136 µM) | 15.6 µg/mL (≈ 68.2 µM) | 7.81 µg/mL (≈ 34.1 µM) | > 10 µg/mL | 1.95 µg/mL (≈ 8.5 µM) | 0.97 µg/mL (≈ 4.23 µM) | MFC [3]: 7.81 µg/mL (≈ 34.1 µM); MFC [11]: 15.6 µg/mL (≈ 68.2 µM); MFC [14]: 7.81 µg/mL (≈ 34.1 µM); MIC [14]: 3.9 µg/mL (≈ 17 µM) |
| CC(C)(C)c1ccccc1N1C(=O)C=CC1=O | 62.5 µg/mL (≈ 273 µM) | 62.5 µg/mL (≈ 273 µM) | 3.9 µg/mL (≈ 17 µM) | 1.95 µg/mL (≈ 8.5 µM) | 3.9 µg/mL (≈ 17 µM) | 125 µg/mL (≈ 545 µM) | 62.5 µg/mL (≈ 273 µM) | > 250 µg/mL | 7.81 µg/mL (≈ 34.1 µM) | 3.9 µg/mL (≈ 17 µM) | 7.81 µg/mL (≈ 34.1 µM) | 3.9 µg/mL (≈ 17 µM) | > 10 µg/mL | > 10 µg/mL | 31.2 µg/mL (≈ 136 µM) | 15.6 µg/mL (≈ 68.2 µM) | 3.9 µg/mL (≈ 17 µM) | > 10 µg/mL | 3.9 µg/mL (≈ 17 µM) | 1.95 µg/mL (≈ 8.5 µM) | MFC [3]: 3.9 µg/mL (≈ 17 µM); MFC [11]: 3.9 µg/mL (≈ 17 µM); MFC [14]: 3.9 µg/mL (≈ 17 µM); MIC [14]: 1.95 µg/mL (≈ 8.5 µM) |
| O=C1C=CC(=O)N1c1ccc(F)cc1 | 15.6 µg/mL (≈ 81.8 µM) | 15.6 µg/mL (≈ 81.8 µM) | 7.81 µg/mL (≈ 40.9 µM) | 3.9 µg/mL (≈ 20.4 µM) | 15.6 µg/mL (≈ 81.8 µM) | 7.81 µg/mL (≈ 40.9 µM) | 7.81 µg/mL (≈ 40.9 µM) | > 250 µg/mL | 7.81 µg/mL (≈ 40.9 µM) | 3.9 µg/mL (≈ 20.4 µM) | 15.6 µg/mL (≈ 81.8 µM) | 7.81 µg/mL (≈ 40.9 µM) | > 10 µg/mL | > 10 µg/mL | 31.2 µg/mL (≈ 163 µM) | 15.6 µg/mL (≈ 81.8 µM) | 15.6 µg/mL (≈ 81.8 µM) | > 10 µg/mL | 7.81 µg/mL (≈ 40.9 µM) | 3.9 µg/mL (≈ 20.4 µM) | MFC [3]: 15.6 µg/mL (≈ 81.8 µM); MFC [11]: 15.6 µg/mL (≈ 81.8 µM); MFC [14]: 7.81 µg/mL (≈ 40.9 µM); MIC [14]: 3.9 µg/mL (≈ 20.4 µM) |
